Reference: ChEMBL document CHEMBL1125826, “Synthesis and biological activity of 5-amino- and 5-hydroxyquinolones, and the overwhelming influence of the remote N1-substituent in determining the structure-activity relationship” (1991)
In brackets after ≈: the same amount, converted by molar mass.

How the values were obtained:
Assay type in all cases: functional
Klebsiella pneumoniae = assay: Antibacterial activity was determined against gram negative organism, Klebsiella pneumoniae MGH-2; settings: Klebsiella pneumoniae; read-out: MIC
How it was run: (§1)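 MIC (µg/mL) by standard microtitration against a panel of 10 Gram-positive and Gram-negative organisms; values averaged from multiple experiments.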

Pseudomonas aeruginosa = assay: Antibacterial activity was determined against gram negative organism, Pseudomonas aeruginosa UI-18; settings: Pseudomonas aeruginosa; read-out: MIC; how it was run: as §1
Enterococcus faecalis = assay: Antibacterial activity was determined against gram positive organism, Streptococcus faecalis MGH-2; settings: Enterococcus faecalis; read-out: MIC; how it was run: as §1
Bacteria [1] = assay: MIC ratio measured as the mean MICs of gram-positive bacteria
How it was run: (§2)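 Geometric mean of the microtitration MICs (µg/mL) over the Gram-negative organisms, and separately over the Gram-positive organisms, of the 10-strain panel; individual MICs averaged from multiple experiments.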

Staphylococcus aureus [2] = assay: Antibacterial activity was determined against gram positive organism, Staphylococcus aureus H228; settings: Staphylococcus aureus; read-out: MIC; how it was run: as §1
Streptococcus pneumoniae = assay: Antibacterial activity was determined against gram positive organism, Streptococcus pneumoniae SV-1; settings: Streptococcus pneumoniae; read-out: MIC; how it was run: as §1
Streptococcus pyogenes = assay: Antibacterial activity was determined against gram positive organism, Streptococcus pyogenes C203; settings: Streptococcus pyogenes; read-out: MIC; how it was run: as §1
Bacteria [3] = assay: Antibacterial activity was determined against gram negative organism, Providencia rettgeri. M1771; settings: Bacteria; read-out: MIC; how it was run: as §1
Staphylococcus aureus [4] = assay: Antibacterial activity was determined against gram positive organism, Staphylococcus aureus UC76; how it was run: as §1
[5] = biological target: DNA gyrase (Escherichia coli) (UniProt P0AES6+P0AES4); assay: Minimum inhibitory concentration against Escherichia coli DNA-gyrase in supercoiling assay
Enterobacter cloacae = assay: Antibacterial activity was determined against gram negative organism, Enterobacter cloacae MA2646; settings: Enterobacter cloacae; read-out: MIC
Escherichia coli = assay: Antibacterial activity was determined against gram negative organism, Escherichia coli vogel; settings: Escherichia coli; read-out: MIC; how it was run: as §1
Bacteria [6] = assay: MIC ratio measured as the mean MICs of gram-negative bacteria; how it was run: as §2
[7] = Staphylococcus aureus, read-out: MIC

MIC (Klebsiella pneumoniae) [µg/mL]	MIC (Pseudomonas aeruginosa) [µg/mL]	MIC (Enterococcus faecalis) [µg/mL]	Geometric mean MIC over Gram-positive bacteria (µg/mL) (Bacteria [1])	MIC (Staphylococcus aureus [2]) [µg/mL]	MIC (Streptococcus pneumoniae) [µg/mL]	MIC (Streptococcus pyogenes) [µg/mL]	MIC (Bacteria [3]) [µg/mL]	MIC (Staphylococcus aureus [4]; [7]) [µg/mL]	MIC [5] [µg/mL]	MIC (Enterobacter cloacae) [µg/mL]	MIC (Escherichia coli) [µg/mL]	Geometric mean MIC over Gram-negative bacteria (µg/mL) (Bacteria [6])	MIC (Staphylococcus aureus [4]) [µg/mL]	Compound
0.4 (≈ 1.11 µM)	3.1 (≈ 8.58 µM)	0.2 (≈ 0.553 µM)	0.15	0.2 (≈ 0.553 µM)	0.2 (≈ 0.553 µM)	0.1 (≈ 0.277 µM)	1.6 (≈ 4.43 µM)		2.5 (≈ 6.92 µM)	0.4 (≈ 1.11 µM)	0.1 (≈ 0.277 µM)	0.6	0.1 (≈ 0.277 µM)	CCNCC1CCN(c2cc3c(cc2F)c(=O)c(C(=O)O)cn3CC)C1 (stereo not given)
0.4 (≈ 1.01 µM)	12.5 (≈ 31.6 µM)	0.1 (≈ 0.253 µM)	0.057	0.1 (≈ 0.253 µM)	0.05 (≈ 0.126 µM)	0.05 (≈ 0.126 µM)	0.8 (≈ 2.02 µM)		2.5 (≈ 6.32 µM)	0.2 (≈ 0.505 µM)	0.2 (≈ 0.505 µM)	0.69	0.025 (≈ 0.0632 µM)	CCNCC1CCN(c2c(F)cc3c(=O)c(C(=O)O)cn(CC)c3c2Cl)C1 (stereo not given)
0.2 (≈ 0.593 µM)	0.4 (≈ 1.19 µM)	0.4 (≈ 1.19 µM)	0.27	0.4 (≈ 1.19 µM)	0.4 (≈ 1.19 µM)	0.2 (≈ 0.593 µM)	0.2 (≈ 0.593 µM)		2.5 (≈ 7.41 µM)	0.1 (≈ 0.296 µM)	0.1 (≈ 0.296 µM)	0.17	0.1 (≈ 0.296 µM)	CCn1cc(C(=O)O)c(=O)c2cc(F)c(N3CCC(N)C3)c(F)c21 (stereo not given)
3.1 (≈ 8.24 µM)	25 (≈ 66.4 µM)	0.8 (≈ 2.13 µM)	0.46	0.8 (≈ 2.13 µM)	0.4 (≈ 1.06 µM)	0.8 (≈ 2.13 µM)	12.5 (≈ 33.2 µM)	0.1 (≈ 0.266 µM)	7.5 (≈ 19.9 µM)	1.6 (≈ 4.25 µM)	0.8 (≈ 2.13 µM)	4.15		CCNCC1CCN(c2cc3c(c(N)c2F)c(=O)c(C(=O)O)cn3CC)C1 (stereo not given)
1.6 (≈ 4.2 µM)	12.5 (≈ 32.8 µM)	25 (≈ 65.6 µM)	16.49	6.3 (≈ 16.5 µM)	50 (≈ 131 µM)	50 (≈ 131 µM)	6.3 (≈ 16.5 µM)	3.1 (≈ 8.13 µM)	5 (≈ 13.1 µM)	0.8 (≈ 2.1 µM)	0.8 (≈ 2.1 µM)	2.41		CCn1cc(C(=O)O)c(=O)c2c(O)c(F)c(N3CC(C)NC(C)C3)c(F)c21 (stereo not given)
3.1 (≈ 8.12 µM)	12.5 (≈ 32.7 µM)	12.5 (≈ 32.7 µM)	6.27	3.1 (≈ 8.12 µM)	12.5 (≈ 32.7 µM)	12.5 (≈ 32.7 µM)	6.3 (≈ 16.5 µM)		5 (≈ 13.1 µM)	3.1 (≈ 8.12 µM)	1.6 (≈ 4.19 µM)	4.14	1.6 (≈ 4.19 µM)	CCn1cc(C(=O)O)c(=O)c2cc(F)c(N3CC(C)NC(C)C3)c(Cl)c21 (stereo not given)
0.8 (≈ 2.1 µM)	12.5 (≈ 32.9 µM)	6.3 (≈ 16.6 µM)	4.79	1.6 (≈ 4.21 µM)	12.5 (≈ 32.9 µM)	25 (≈ 65.7 µM)	3.1 (≈ 8.15 µM)	0.8 (≈ 2.1 µM)	7.5 (≈ 19.7 µM)	0.8 (≈ 2.1 µM)	0.4 (≈ 1.05 µM)	1.58		CCn1cc(C(=O)O)c(=O)c2c(N)c(F)c(N3CC(C)NC(C)C3)c(F)c21 (stereo not given)
0.2 (≈ 0.568 µM)	1.6 (≈ 4.54 µM)	0.8 (≈ 2.27 µM)	0.53	0.4 (≈ 1.14 µM)	0.8 (≈ 2.27 µM)	0.8 (≈ 2.27 µM)	0.4 (≈ 1.14 µM)	0.2 (≈ 0.568 µM)	2.5 (≈ 7.1 µM)	0.2 (≈ 0.568 µM)	0.1 (≈ 0.284 µM)	0.3		CCn1cc(C(=O)O)c(=O)c2c(N)c(F)c(N3CCC(N)C3)c(F)c21 (stereo not given)

Compound	MIC (Klebsiella pneumoniae) [µg/mL]	MIC (Pseudomonas aeruginosa) [µg/mL]	MIC (Enterococcus faecalis) [µg/mL]	Geometric mean MIC over Gram-positive bacteria (µg/mL) (Bacteria [1])	MIC (Staphylococcus aureus [2]) [µg/mL]	MIC (Streptococcus pneumoniae) [µg/mL]	MIC (Streptococcus pyogenes) [µg/mL]	MIC (Bacteria [3]) [µg/mL]	MIC (Staphylococcus aureus [4]; [7]) [µg/mL]	MIC [5] [µg/mL]	MIC (Enterobacter cloacae) [µg/mL]	MIC (Escherichia coli) [µg/mL]	Geometric mean MIC over Gram-negative bacteria (µg/mL) (Bacteria [6])	MIC (Staphylococcus aureus [4]) [µg/mL]
CCn1cc(C(=O)O)c(=O)c2c(N)c(F)c(N3CCNCC3)c(F)c21	0.2 (≈ 0.568 µM)	0.8 (≈ 2.27 µM)	1.6 (≈ 4.54 µM)	1.15	1.6 (≈ 4.54 µM)	1.6 (≈ 4.54 µM)	3.1 (≈ 8.8 µM)	0.4 (≈ 1.14 µM)	0.2 (≈ 0.568 µM)	2.5 (≈ 7.1 µM)	0.2 (≈ 0.568 µM)	0.1 (≈ 0.284 µM)	0.26	
O=C(O)c1cn(C2CC2)c2c(F)c(N3CCNCC3)c(F)c(O)c2c1=O	0.2 (≈ 0.547 µM)	0.8 (≈ 2.19 µM)	1.6 (≈ 4.38 µM)	1.06	1.6 (≈ 4.38 µM)	1.6 (≈ 4.38 µM)	1.6 (≈ 4.38 µM)	0.2 (≈ 0.547 µM)	0.2 (≈ 0.547 µM)	0.5 (≈ 1.37 µM)	0.1 (≈ 0.274 µM)	0.05 (≈ 0.137 µM)	0.17	
